Compound activity as filed in PubChem BioAssay.
AI-2 QS mod – Vibrio harveyi AI-2 quorum sensing modulators, primary screen, JMH597 strain, luminescence/OD600 ratio; Vibrio harveyi JMH597 AI-2 luminescence/OD600 ratio, 9 h; hits give low values; strain lacks LuxN and CqsS sensors; 0 = neutral-control median; activity change, % at 7.5 µM; 0.4% of 300,000 active; AID 2094, 2009; in the data active = activity change below about -75%, passing the limit was not always enough; inconclusive = no clear call, values can overlap the other calls;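 also: luminescence divided by OD600 gain over 9 h not by final OD600 alone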
T cruzi repl – inhibitors of intracellular T. cruzi growth, primary screen, luminescence, NIH3T3 host cells; inhibition, % (test concentration not listed); 1.4% of 300,000 active; T. cruzi beta-gal in NIH3T3, 90 h; AID 1885, 2009;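 active = mean inhibition across valid replicates above about 55%, limit read from the data; inconclusive = mean below that limit but half or more replicates reach it; inactive = mean below it, under half of replicates reach it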;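 also: signal also drops with host cell toxicity which is not excluded here; 0% = plate median of DMSO wells and 100% = zero luminescence signal; higher percent means less beta-gal luminescence so fewer parasites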
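Read-out: Parasite load inhibition, % | Test system: Mouse NIH/3T3 fibroblasts infected with β-gal-expressing T. cruzi Tulahuen C4 | Amount: 5,000 cells/well | Medium: DMEM, 2% fetal bovine serum | Signal: GalScreen β-gal luminescence, detergent lysis, 60 min | Timing: 3 h attach, ≥90 h co-culture | Also added: Tulahuen C4 trypomastigotes, 5000/well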
HDAC3 inhib – HDAC3 deacetylase inhibitors, primary screen, biochemical, fluorescence, cell-free homogeneous; Histone deacetylase 3 (Homo sapiens), O15379; recombinant HDAC3, fluorogenic peptide/trypsin coupled; AID 2718, 2010; inhibition, % at 8.3 µM; 0.15% of 320,000 active; in the data active = inhibition above about 26%, passing the limit was not always enough; inconclusive = no clear call, values can overlap the other calls
Target sequence (O15379 whole entry, looked up): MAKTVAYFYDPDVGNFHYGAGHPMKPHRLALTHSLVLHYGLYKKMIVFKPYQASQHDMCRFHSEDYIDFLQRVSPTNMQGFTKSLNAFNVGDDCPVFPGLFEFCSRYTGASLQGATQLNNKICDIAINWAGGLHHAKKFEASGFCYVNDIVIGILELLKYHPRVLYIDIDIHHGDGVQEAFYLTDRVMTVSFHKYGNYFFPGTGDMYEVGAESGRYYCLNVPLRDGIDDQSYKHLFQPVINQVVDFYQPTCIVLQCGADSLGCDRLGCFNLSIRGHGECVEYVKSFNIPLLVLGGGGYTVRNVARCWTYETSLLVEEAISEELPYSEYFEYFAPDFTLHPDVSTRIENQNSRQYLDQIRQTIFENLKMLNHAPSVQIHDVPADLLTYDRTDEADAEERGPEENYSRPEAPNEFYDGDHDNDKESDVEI
PolyA inhibitor – polyadenylation inhibitors in yeast reporter cells, primary screen, luminescence, S. cerevisiae; S. cerevisiae SKY197-pL101 polyadenylation reporter, beta-gal luminescence; efflux-impaired pdr1/pdr3 knockout yeast; score 100 = 6 SD above DMSO; activity score, % at 12 µM; AID 1875, 2009; 0.02% of 300,000 active;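 active = lowest replicate activity score at least 50, where 100 means six control SD above control mean; inconclusive = lowest score under 50 but half or more replicates reach 50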;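 also: yeast exposed to compound for 9 h at 30 °C; higher score means more reporter readthrough which indicates perturbed polyadenylation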
Efflux pump mplx – inhibitors of Candida efflux pumps in yeast, primary screen, S. cerevisiae, Nile Red, multiplex; AID 485275, 2010; 0.44% of 330,000 active; S. cerevisiae Candida pump triplex; inhibition, % at 10 µM;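 active = plate passing quality check with inhibition over a set limit, or well fluorescence over plate mean plus 4 SD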;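 also: Nile Red retained in pooled yeast measured as flow cytometry median fluorescence; 0% = buffer negative control and 100% = Enniatin B positive control; higher means more Nile Red kept so more efflux inhibition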
* = called active by the depositor; ? = inconclusive; nt = not tested or not shown; ! = a repeat was not active. Rows were chosen to be rich in hits. Some 2.2% of all compounds tested hit in one or more screens of this group.

SMILES | AI-2 QS mod | T cruzi repl | HDAC3 inhib | PolyA inhibitor | Efflux pump mplx
O=C(NCC1COc2ccccc2O1)c1ccc(NC(=O)C(c2ccccc2)c2ccccc2)cc1 (stereo not drawn) | 26.4 | 84.7* | 0.2 | 12.4 | 0.0
CC(=O)Nc1nc(C)c(-c2csc(Nc3cccc(C(C)=O)c3)n2)s1 | 8.3 | -11.2 | 9.6 | 13.6 | 0.0
Cc1c(CCOC(=O)c2cc([N+](=O)[O-])cc([N+](=O)[O-])c2)sc[n+]1CC(=O)c1ccc(Br)cc1 | 11.9 | 57.5* | -4.1 | -14.5 | -0.1
O=C(NCCc1ccc(Cl)cc1)c1cnccn1 | 2.3 | -8.2 | 1.0 | 0.0 | 0.3
Cc1ccc2nc(N3CCN(c4cccc(C)c4C)CC3)c3nnnn3c2c1 | -2.1 | -7.5 | -0.3 | -5.8 | 0.1
COc1ccc(-c2ccc(C(C)=O)cc2)cc1[C@H]1[C@H]2C=CC[C@@H](C)[C@@H]2C(=O)N1Cc1ccccc1 | 18.9 | 60.0* | -9.7 | 4.5 | 0.2
CCN(C[C@H]1N[C@@](C)(C(=O)OC)[C@H]2C(=O)N(C)C(=O)[C@@H]12)S(=O)(=O)c1ccc(F)cc1 | nt | nt | -2.4 | nt | -0.1
C=C[C@]1(C)C[C@@H](OC(=O)CSCCN(CC)CC)[C@]2(C)C(C)CC[C@]3(CCC(=O)[C@H]32)[C@@H](C)[C@@H]1O (stereo partly drawn) | -52.2 | 58.8*! | 3.1 | 5.8 | 0.1
CC(C)C(=O)Nc1ccc(-c2nc3ccccc3c(=O)o2)cc1 | 13.6 | -5.6 | 55.6* | -15.0 | 0.1
O=C1CC(NS(=O)(=O)c2ccc([N+](=O)[O-])cc2)CN1c1cccc(F)c1 (stereo not drawn) | 4.6 | 64.8* | 0.3 | 2.1 | 0.0
CN(c1nc2ccccc2n2c(C3CC3)nnc12)S(=O)(=O)c1ccccc1 | -3.2 | 8.6 | -6.9 | -2.1 | 0.1
CN(C)CCCn1c2c(c(SCC(=O)Nc3cccc4ccccc34)nc1=O)CCC2 | 16.6 | 57.1* | 3.0 | -6.3 | 0.1
O=C(OCc1cccc([N+](=O)[O-])c1)c1ccc2ccccc2n1 | -22.5 | 2.8 | 4.7 | 8.7 | 0.2
CCn1ncc(/C=N\NC(=O)Cc2ccc([N+](=O)[O-])cc2)c1C | 21.4 | -27.5 | 2.2 | 5.4 | 0.0
N#Cc1c(N2CCN(C(=O)c3ccco3)CC2)nc(-c2ccccc2)c2c1CCCC2 | 22.3 | 60.6* | 4.0 | -9.5 | 0.1
CCn1cc(C(=O)N[C@@H](CCSC)C(=O)NCCCOC)c(=O)c2cc3c(cc21)OCO3 | 5.2 | -15.3 | 2.6 | -6.5 | 0.1
C=CCN(C(=O)c1csnn1)C(C(=O)NCc1ccc(F)cc1)c1cccs1 (stereo not drawn) | 8.8 | 7.0 | -3.4 | -6.8 | -0.2
CCOc1ccccc1-c1nc2c(s1)CCc1onc(-c3ccc(OC)cc3)c1-2 | 5.8 | -7.8 | -0.6 | -0.3 | 0.0
O=C(/C=C/c1ccco1)Nc1nc(-c2ccccn2)cs1 | 41.2 | 59.6* | 4.1 | -1.1 | 0.5
COc1ccc(C(=O)/C=C2\Sc3ccccc3N2C)cc1 | 16.6 | 16.6 | -5.6 | -23.5 | 0.0
Cc1ccc(OCCCCNC2CCCC(C)C2C)c(C)c1 (stereo not drawn) | 12.2 | 56.8* | 4.4 | -33.8 | 0.2
CC1(C)CC(N2CCN(Cc3ccccc3)CC2)=CC(=[N+]2CCCCC2)C1 | -9.3 | 61.8* | 8.4 | -27.1 | 0.3
COc1ccc(-n2c(-c3ccc(Br)cc3)c[n+]3c2CCCCC3)cc1 | 14.5 | 66.3* | ? | 10.1 | 0.0
CCOC(=O)c1cnc(SC)nc1Oc1cccc(NS(=O)(=O)c2ccccc2)c1 | -2.8 | 56.3* | -4.2 | 10.5 | 0.2
COC(=O)CCC[C@H]1CC2(C[C@H](CCCO[Si](C)(C)C(C)(C)C)N1C(=O)OC(C)(C)C)OCCO2 | nt | nt | 19.8 | nt | 0.1
SMILES | AI-2 QS mod | T cruzi repl | HDAC3 inhib | PolyA inhibitor | Efflux pump mplx
O=C(NCc1ccccc1)C(c1ccccn1)N(C(=O)c1csnn1)c1ccccc1F (stereo not drawn) | 16.8 | 3.6 | -7.3 | 4.3 | -0.1
Fc1cccc(C[n+]2csc3ccccc32)c1 | 16.0 | 54.5* | 7.5 | -15.7 | 0.0
CN1CCc2nc(SCc3ccc(Cl)cc3)c(C#N)c(-c3cccs3)c2C1 | 13.2 | 58.1* | -1.4 | -2.2 | 0.2
Cc1c(CNC(=O)C2CC2)c(-n2cccc2)n(Cc2ccccc2)c1C | 13.3 | -4.8 | 0.9 | -15.1 | -0.1
COc1ccc(/C=C/c2ccncc2)cc1 | 11.5 | 73.7* | 1.7 | -0.2 | -0.1
CCc1ccc(-c2nc(CN3CCCC(C(=O)NCCc4ccc(OC)c(OC)c4)C3)c(C)o2)cc1 (stereo not drawn) | 20.5 | 59.1* | -1.7 | 23.5 | 0.1
CNC(=S)N(CCc1c(C)[nH]c2ccc(Cl)cc12)Cc1cccs1 | 7.3 | 59.7* | 10.4 | -0.1 | 0.1
CN(CC(=O)N1CCN(Cc2ccccc2)CC1)C(=O)Cc1cccc2ccccc12 | nt | nt | 5.7 | nt | 0.3
Cc1cc(OCC(=O)OCC(=O)N2CCc3ccccc3C2)ccc1Cl | nt | nt | 0.3 | nt | -0.1
CCOc1ccccc1NC(=O)Nc1ccc(Br)cc1C | 18.8 | 2.3 | 1.9 | -7.4 | 0.0
COc1ccccc1NC1=C(N2CCCCC2)C(=O)c2ccccc2C1=O | 20.0 | 62.2* | -6.5 | 1.2 | 0.2
Cc1ccc(NC(=S)NNC(=O)c2cccc([N+](=O)[O-])c2)cc1Cl | 66.2 | -27.7 | 5.8 | -7.8 | -0.1
C[C@H]1c2cccc(O)c2C(O)=C2C(=O)[C@]3(O)C(O)=C(C(N)=O)C(=O)[C@@H](N(C)C)C3[C@@H](O)C21 (stereo partly drawn) | -119.7* | -13.3 | -3.1 | 13.7 | -0.1
O=C(C1CC1)N1CCc2cc(S(=O)(=O)NCCCN3CCCCC3)ccc21 | 21.1 | -1.6 | 0.9 | -2.5 | 0.1
CCCCOC(=O)c1ccccc1N1C(=O)C2C3CCC(C3)C2C1=O (stereo not drawn) | 7.8 | 6.7 | 7.8 | 2.0 | 0.1
CCCCCn1c(=O)[nH]c2cc(C(=O)NC3CCN(Cc4ccccc4)CC3)ccc2c1=O | 26.9 | 35.3 | -0.3 | 10.0 | 0.1
CCSc1ccc2cc(OC)ccc2[n+]1CC | 14.3 | 54.7* | -4.1 | 10.3 | -0.1
Clc1ccc(-c2noc(CCCOc3ccccc3)n2)cc1 | 18.0 | 5.9 | 2.0 | 2.7 | 0.1
CCCC(C)c1nnc(NC(=O)CN2C(=O)c3ccccc3C2=O)s1 (stereo not drawn) | -88.0* | -2.5 | -0.8 | -2.1 | 0.0
Nc1cc(=O)[nH]c(SCC(=O)Nc2ccc(Oc3ccccc3)cc2)n1 | -5.6 | -15.1 | 2.7 | 2.3 | 0.1
Cc1ccc(NC(=O)COc2ncnc3sccc23)cc1S(=O)(=O)N(C)C | -78.4* | -2.3 | 2.4 | 0.6 | 0.1
Cc1ccc(CN2CCN(Cc3nc4c(s3)CCCC4)CC2CCO)cc1 (stereo not drawn) | 20.8 | 55.6* | -1.0 | -3.2 | 0.3
COc1ccc(-c2sc3cc(OC)c(OC)cc3c2-c2ccc(O)cc2)cc1 | nt | nt | -7.6 | nt | 0.1
O=C(C1CC1)N1CCc2cc(Br)cc(S(=O)(=O)NCc3ccccn3)c21 | 23.3 | -0.1 | 3.0 | 1.6 | -0.1
OCCC1CN(Cc2cccc(C(F)(F)F)c2)CCN1Cc1ccccc1 (stereo not drawn) | 16.4 | 54.7* | 0.1 | 5.9 | -0.1
